# In ChEMBL document CHEMBL1143585, “Synthesis of some cryptolepine analogues, assessment of their antimalarial and cytotoxic activities, and consideration of their antimalarial mode of action” (J Med Chem, 2005):
# What was measured:
# MAC15A [1] = experiment: Ratio of cytotoxic to that of antiplasmodial activity was determined; type: functional, Mus musculus
# MAC15A [2] = experiment: Cytotoxicity against MAC15A mouse adenocarcinomas of the colon cells; type: functional, cell-based; settings: Mus musculus, MAC15A
# Summary of the method: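 MTT assay. MAC15A cells were seeded at 2 × 10^3 per well and attached overnight at 37 °C, 5% CO2. Drugs were dissolved in DMSO and diluted in medium (max 0.1% DMSO), eight wells per concentration, 96 h exposure. MTT (0.5 mg/mL) was then added for 24 h. Formazan was dissolved in DMSO and read at 550 nm. Survival is relative to vehicle control; IC50 from triplicate experiments.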
# Plasmodium falciparum [3] = experiment: In vitro antiplasmodial activity for Plasmodium falciparum; type: functional, organism-based; settings: Plasmodium falciparum
# Summary of the method: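 P. falciparum K1 ring-stage cultures in human A+ erythrocytes (RPMI 1640, A+ serum, glucose), at 2.5% hematocrit and 1% parasitemia. Two-fold serial dilutions in duplicate, final DMSO ≤0.5%. Incubated 48 h at 37 °C under 93% N2/3% O2/4% CO2. Growth read as parasite lactate dehydrogenase activity (APAD/NBT, 550 nm). IC50 by linear regression; at least three separate determinations.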
# Mus musculus [4] = experiment: In vivo antimalarial activity of compound against Plasmodium berghei in mice (Mus musculus) at dose of 12.5 mg/kg treated for 4 days; type: functional
# Summary of the method: (§1)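 Peters 4-day suppressive test in female BALB/c mice (18–20 g), five per group. Mice were infected iv with 1 × 10^7 P. berghei ANKA-infected erythrocytes. Drug was given ip daily for four consecutive days. Blood smears were taken on day 5, and % parasitemia suppression was calculated against untreated infected controls. Survival was recorded as days until signs of malaria illness.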
# Mus musculus [5] = organism: Mus musculus; experiment: Mean survival time taken as number of days before illness due to Plasmodium berghei in untreated mice (Mus musculus); type: functional
# Summary of the method: (§2)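 Peters' 4-day suppressive test in female BALB/c mice (18-20 g), five per group. Each mouse got 1 × 10^7 P. berghei ANKA-infected erythrocytes iv. Drug was given ip in 0.2 mL daily for 4 consecutive days. Survival time was the number of days before signs of malaria illness, compared with untreated infected controls.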
# Plasmodium falciparum [6] = experiment: […] accumulation into acidic parasitic food vacuole at pH=5.5; type: functional
# Mus musculus [7] = experiment: Mean survival time taken as number of days before illness due to Plasmodium berghei when mice (Mus musculus) treated with 6.25 mg/kg dose for 4 days; type: functional; summary of the method: as §2
# Mus musculus [8] = experiment: Mean survival time taken as number of days before illness due to Plasmodium berghei when mice (Mus musculus) treated with 3.125 mg/kg dose for 4 days; type: functional; summary of the method: as §2
# Mus musculus [9] = experiment: Mean survival time taken as number of days before illness due to Plasmodium berghei when mice (Mus musculus) treated with 12.5 mg/kg dose for 4 days; type: functional; summary of the method: as §2
# Mus musculus [10] = experiment: In vivo antimalarial activity of compound against Plasmodium berghei was determined as suppression of parasitemia in mice (Mus musculus) at 6.25 mg/kg treated for 4 days; type: functional; summary of the method: as §1
# Mus musculus [11] = experiment: In vivo antimalarial activity of compound against Plasmodium berghei was determined as suppression of parasitemia in mice (Mus musculus) at 3.125 mg/kg treated for 4 days; type: functional; summary of the method: as §1
# Mus musculus [12] = experiment: In vivo antimalarial activity of compound against Plasmodium berghei in mice (Mus musculus) at dose of 6.25 mg/kg treated for 4 days; type: functional; summary of the method: as §1
# Mus musculus [13] = experiment: In vivo antimalarial activity of compound against Plasmodium berghei was determined as suppression of parasitemia in mice (Mus musculus) at 25 mg/kg treated for 4 days; type: functional; summary of the method: as §1
# Plasmodium falciparum [14] = experiment: […] accumulation into acidic parasitic food vacuole (pH=5.5) relative to Cryptolepine; type: functional
# Summary of the method: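 Calculated from each compound's spectrophotometric pKa via a pH-trapping equation, assuming food-vacuole pH 5.5 and external pH 7.4. The result is expressed relative to cryptolepine's ratio. pKa came from UV spectra (0.05 mg mL-1) in at least seven buffers of pH 5.8–13.0, plus 0.1 M NaOH and 0.1 M HCl. pKa was taken as the midpoint of the λmax absorbance plot. Two experiments per compound.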
# Mus musculus [15] = experiment: In vivo antimalarial activity of compound against Plasmodium berghei was determined as suppression of parasitemia in mice (Mus musculus) at 12.5 mg/kg treated for 4 days; type: functional; summary of the method: as §1
# Mus musculus [16] = experiment: Mean survival time taken as number of days before illness due to Plasmodium berghei when mice (Mus musculus) treated with 25 mg/kg dose for 4 days; type: functional; summary of the method: as §2
# [17] = target: T1, Histidine-rich protein PFHRP-II (Plasmodium falciparum) (UniProt P05227); experiment: Antiplasmodial activity as IC50 against Beta-hematin formation; type: functional
# T1 sequence (whole entry): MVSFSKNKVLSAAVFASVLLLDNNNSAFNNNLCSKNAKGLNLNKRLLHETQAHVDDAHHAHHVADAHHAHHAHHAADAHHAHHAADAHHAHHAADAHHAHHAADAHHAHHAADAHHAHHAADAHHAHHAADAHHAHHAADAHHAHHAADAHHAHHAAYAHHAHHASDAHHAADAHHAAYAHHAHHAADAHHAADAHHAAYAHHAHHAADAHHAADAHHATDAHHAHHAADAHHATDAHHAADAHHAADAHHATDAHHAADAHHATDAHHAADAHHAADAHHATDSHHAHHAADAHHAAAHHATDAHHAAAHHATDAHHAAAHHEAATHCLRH
# Summary of the method: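 β-Hematin inhibition (BHIA) assay: hemin (0.4 µmol/well) in DMSO with compound at 0.25–2 (or 4) molar equivalents to hemin, in triplicate. Final DMSO was 25%. Formation started with 8 M acetate buffer pH 5.0, then 37 °C for 18 h. The centrifuged pellet was dissolved in 0.1 M NaOH and read at 405 nm. BHIA50 is the drug equivalents relative to hemin giving 50% inhibition.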
# Mus musculus [18] = experiment: In vivo antimalarial activity of compound against Plasmodium berghei in mice (Mus musculus) at dose of 25 mg/kg treated for 4 days; type: functional; summary of the method: as §1
# Mus musculus [19] = experiment: In vivo antimalarial activity of compound against Plasmodium berghei in mice (Mus musculus) at dose of 3.125 mg/kg treated for 4 days; type: functional; summary of the method: as §1
# [20] = Ionization constant for the compound; type: physicochemical
# Plasmodium falciparum [21] = experiment: Normalized IC50 as product of antiplasmodial IC50 and vacuolar accumulation IC50; type: functional, organism-based
# Mus musculus [22] = experiment: Mean survival time taken as number of days before illness due to Plasmodium berghei when mice (Mus musculus) treated with 10 mg/kg dose for 4 days; g=mice (Mus musculus) survived the test; type: functional, organism-based; parameters: dose 10 mg/kg; summary of the method: as §2
# Mus musculus [23] = experiment: In vivo antimalarial activity of compound against Plasmodium berghei was determined as suppression of parasitaemia in mice (Mus musculus) at 10 mg/kg treated for 4 days; type: functional
# Mus musculus [24] = experiment: In vivo antimalarial activity of compound against Plasmodium berghei in mice (Mus musculus) at dose of 10 mg/kg treated for 4 days; type: functional
# Mus musculus [25] = experiment: In vivo antimalarial activity of compound against Plasmodium berghei was determined as suppression of parasitaemia in mice (Mus musculus) at 20 mg/kg treated for 4 days; c=toxic after the 2nd dose; type: functional, organism-based; parameters: dose 20 mg/kg
# Mus musculus [26] = experiment: Mean survival time taken as number of days before illness due to Plasmodium berghei when mice (Mus musculus) treated with 20 mg/kg dose for 4 days; c=toxic after the 2nd dose; type: functional, organism-based; parameters: dose 20 mg/kg
# Mus musculus [27] = organism: Mus musculus; experiment: Mean survival time taken as number of days before illness due to Plasmodium berghei in […] mice (Mus musculus); c=toxic after the 2nd dose; type: functional, organism-based
# Mus musculus [28] = experiment: In vivo antimalarial activity of compound against Plasmodium berghei in mice (Mus musculus) at dose of 20 mg/kg treated for 4 days; c = toxic after 2nd dose; type: functional, organism-based; parameters: dose 20 mg/kg
compound,measurement,setting,value
C[n+]1c2cc(Cl)c(Cl)cc2cc2[nH]c3ccccc3c21.[Cl-],Ratio,MAC15A [1],9.33
same,IC50,MAC15A [2],3.32 µM
same,IC50,Plasmodium falciparum [3],0.356 µM
C[n+]1c2ccc(Br)cc2cc2[nH]c3ccc(Br)cc3c21.[Cl-],Ratio,MAC15A [1],123
same,Parasitemia,Mus musculus [4],3.55%
same,Mean survival time,Mus musculus [5],10 days
same,Vascular accumulation ratio,Plasmodium falciparum [6],77.9
same,Mean survival time,Mus musculus [7],11.6 days
same,Mean survival time,Mus musculus [8],10 days
same,Mean survival time,Mus musculus [9],11.8 days
same,Suppression of parasitemia,Mus musculus [10],46.7%
same,Suppression of parasitemia,Mus musculus [11],15.9%
same,Parasitemia,Mus musculus [12],7.67%
same,Suppression of parasitemia,Mus musculus [13],91.4%
same,Ratio,Plasmodium falciparum [14],0.99
same,Suppression of parasitemia,Mus musculus [15],75.4%
same,Mean survival time,Mus musculus [16],15 days
same,BHIA50,[17],1.53
same,Parasitemia,Mus musculus [18],1.24%
same,Parasitemia,Mus musculus [19],12.1%
same,pKa,[20],9.1
Cc1ccc2c(c1)cc1[nH]c3ccccc3c1[n+]2C.[Cl-],Ratio,MAC15A [1],9.81
same,IC50,MAC15A [2],4.11 µM
same,IC50,Plasmodium falciparum [3],0.419 µM
C[n+]1c2ccccc2c(Cl)c2[nH]c3cc(Cl)ccc3c21,Vascular accumulation ratio,Plasmodium falciparum [6],37.94
same,IC50,Plasmodium falciparum [21],12.9 µM
same,BHIA50,[17],0.96
same,pKa,[20],7.35
C[n+]1c2ccccc2cc2[nH]c3cc(Cl)ccc3c21.[I-],Mean survival time,Mus musculus [5],9.6 days
same,Mean survival time,Mus musculus [16],14 days
C[n+]1c2cc(Cl)ccc2cc2[nH]c3ccc(Br)cc3c21.[Cl-],Ratio,MAC15A [1],30.8
same,IC50,MAC15A [2],1.14 µM
same,IC50,Plasmodium falciparum [3],0.037 µM
Cc1ccc2cc3[nH]c4ccc(Br)cc4c3[n+](C)c2c1.[Cl-],Ratio,MAC15A [1],20
same,IC50,MAC15A [2],5.21 µM
same,IC50,Plasmodium falciparum [3],0.26 µM
C[n+]1c2ccc(Br)cc2cc2[nH]c3ccccc3c21,Vascular accumulation ratio,Plasmodium falciparum [6],79.3
same,BHIA50,[17],0.63
same,pKa,[20],10.2
C[n+]1c2ccc(Cl)c(Cl)c2cc2[nH]c3ccccc3c21.[Cl-],Ratio,MAC15A [1],21.7
same,IC50,MAC15A [2],1.91 µM
same,IC50,Plasmodium falciparum [3],0.088 µM
C[n+]1c2ccc(Cl)cc2cc2[nH]c3ccccc3c21.[Cl-],Ratio,MAC15A [1],13.5
same,IC50,MAC15A [2],2.24 µM
same,IC50,Plasmodium falciparum [3],0.166 µM
CCN(CC)CCCC(C)Nc1ccnc2cc(Cl)ccc12.O=P(O)(O)O.O=P(O)(O)O (configuration not stated) [CHLOROQUINE PHOSPHATE],Mean survival time,Mus musculus [22],Mice survived
same,Mean survival time,Mus musculus [5],8.56 days
same,Suppression of parasitemia,Mus musculus [23],100%
same,Parasitemia,Mus musculus [24],0%
same,BHIA50,[17],1.44
C[n+]1c2ccccc2cc2[n-]c3ccccc3c21.Cl [CRYPTOLEPINE HYDROCHLORIDE],Suppression of parasitemia,Mus musculus [25],Toxic after second dose
same,Ratio,MAC15A [1],8.98
same,Mean survival time,Mus musculus [26],Toxic after second dose
same,Mean survival time,Mus musculus [27],Toxic after second dose
same,IC50,MAC15A [2],3.95 µM
same,IC50,Plasmodium falciparum [3],0.44 µM
same,Parasitemia,Mus musculus [28],Toxic after second dose
